Source: ChEMBL document CHEMBL1134346, “Labeling and evaluation of N-[11C]methylated quinoline-2-carboxamides as potential radioligands for visualization of peripheral benzodiazepine receptors” (J Med Chem, 2001)

How the values were obtained:
Type in all cases: ADME, organism-based
Rattus norvegicus [1] = organism: Rattus norvegicus; test: Tissue (blood) concentration of radioactivity at 30 min post-injection into Albino male CD rats with vehicle.; conditions: in vivo, 0.5 h
Summary of the method: (§1)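 Separate groups of five rats received tail-vein PK 11195 (1.4-1.6 mg; 5 mg/kg) in 30 µL DMSO:EtOH 1:1, or vehicle alone, immediately before iv radioligand (90-170 µCi in saline, 0.9-1 Ci/µmol). Rats were decapitated at 30 min and tissues gamma-counted; values are %I.D./g.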

Rattus norvegicus [2] = organism: Rattus norvegicus; test: Tissue (adrenal gland) concentration of radioactivity at 30 min post-injection into Albino male CD rats with vehicle.; conditions: in vivo, 0.5 h; summary of the method: as §1
Rattus norvegicus [3] = organism: Rattus norvegicus; test: Tissue (blood) distribution in Albino male CD rats after 90 minutes expressed as percent of injected dose per gram of organ.; conditions: in vivo, 1.5 h
Summary of the method: (§2)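 Radioligand given in saline into tail vein of male albino CD rats (225-250 g); 100-200 µCi per animal, 1-2 Ci/µmol at injection depending on radioligand. Three rats per time point were decapitated under light ether anaesthesia. Blood, plasma, brain regions and washed organs were weighed and gamma-counted. Uptake is %I.D./g tissue, mean ± SD.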

Rattus norvegicus [4] = organism: Rattus norvegicus; test: Tissue (lung) distribution in Albino male CD rats after 90 minutes expressed as percent of injected dose per gram of organ.; conditions: in vivo, 1.5 h
Summary of the method: (§3)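 Male albino CD rats (225-250 g) received the 11C-labelled radioligand in saline by tail-vein injection. Three rats per time point were decapitated under light ether anaesthesia at 5, 15, 30, 60 or 90 min. Blood was collected heparinized and plasma separated by centrifugation. The pituitary was dissected from the brain. Lung, liver (three-lobe pieces) and right deltoid muscle were sampled, washed in cold saline, gamma-counted and weighed. Results are %I.D./g.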

Rattus norvegicus [5] = organism: Rattus norvegicus; test: Tissue (adrenal gland) distribution in Albino male CD rats after 90 minutes expressed as percent of injected dose per gram of organ.; conditions: in vivo, 1.5 h; summary of the method: as §2
Rattus norvegicus [6] = organism: Rattus norvegicus; test: Tissue (intestine) distribution in Albino male CD rats after 15 minutes expressed as percent of injected dose per gram of organ.; conditions: in vivo, 0.25 h; summary of the method: as §2
Rattus norvegicus [7] = organism: Rattus norvegicus; test: Tissue (muscle) distribution in Albino male CD rats after 15 minutes expressed as percent of injected dose per gram of organ.; conditions: in vivo, 0.25 h; summary of the method: as §3
Rattus norvegicus [8] = organism: Rattus norvegicus; test: Tissue (adrenal gland) distribution in Albino male CD rats after 5 minutes expressed as percent of injected dose per gram of organ.; conditions: in vivo; summary of the method: as §2
Rattus norvegicus [9] = organism: Rattus norvegicus; test: Tissue (cortex) distribution in Albino male CD rats after 5 minutes expressed as percent of injected dose per gram of organ.; conditions: in vivo; summary of the method: as §2
Rattus norvegicus [10] = organism: Rattus norvegicus; test: Tissue (kidney) distribution in Albino male CD rats after 60 minutes expressed as percent of injected dose per gram of organ.; conditions: in vivo, 1 h; summary of the method: as §2
Rattus norvegicus [11] = organism: Rattus norvegicus; test: Tissue (Muscle) distribution in Albino male CD rats after 15 minutes expressed as percent of injected dose per gram of organ.; conditions: in vivo, 0.25 h; summary of the method: as §2
Rattus norvegicus [12] = organism: Rattus norvegicus; test: Tissue (blood) concentration of radioactivity at 30 min post-injection into Albino male CD rats with vehicle; conditions: in vivo, 0.5 h; summary of the method: as §1

Row | I.D./g (Rattus norvegicus [1]) | I.D./g (Rattus norvegicus [2]) | I.D./g (Rattus norvegicus [3]) | I.D./g (Rattus norvegicus [4]) | I.D./g (Rattus norvegicus [5]) | I.D./g (Rattus norvegicus [6]) | I.D./g (Rattus norvegicus [7]) | I.D./g (Rattus norvegicus [8]) | I.D./g (Rattus norvegicus [9]) | I.D./g (Rattus norvegicus [10]) | I.D./g (Rattus norvegicus [11]) | I.D./g (Rattus norvegicus [12]) | SMILES
1 | 0.04% | 1.79% | 0.05% | 1.55% | 2.22% | 0.37% | 0.13% | 1.12% | 0.1% | 0.51% | – | – | CCC(C)N(C)C(=O)c1nc2ccccc2c(-c2ccccc2F)c1C (stereo not given)
2 | – | 0.62% | 0.04% | 1.21% | 3.74% | 0.78% | – | 0.77% | 0.25% | 1.14% | 0.25% | 0.01% | Cc1c(C(=O)N(C)Cc2ccccc2)nc2ccccc2c1-c1ccccc1
3 | 0.03% | 1.6% | 0.03% | 1.27% | 1.8% | 0.32% | 0.14% | 1.32% | 0.12% | 0.78% | – | – | CCC(C)N(C)C(=O)c1nc2ccccc2c(-c2ccccc2)c1C (stereo not given)
